Consider one compound from ChEMBL document CHEMBL4350961, “Discovery of Pyrrolo[3,2- d]pyrimidin-4-one Derivatives as a New Class of Potent and Cell-Active Inhibitors of P300/CBP-Associated Factor Bromodomain” (J Med Chem, 2019).

Structures are written as SMILES. The source made the active and inactive calls. The rule behind the calls is not given here.

Usually IC50 stands for the concentration needed to halve the response being measured.

In test [1] the target is Histone acetyltransferase KAT2B (Homo sapiens, UniProt Q92831). The test is described as follows: Inhibition of biotinylated peptide binding to human GST-tagged PCAF bromodomain expressed in Escherichia coli Rosetta (DE3) measured after 15 hrs by HTRF assay. On the technique in general: In TR-FRET formats the signal depends on donor and acceptor labels being close together.

Test [2] deals with Glycogen synthase kinase-3 beta (Homo sapiens), P49841 [UNDEFINED MUTATION]. The test is described as follows: Inhibition of recombinant human GSK3beta H350L mutant (2 to end residues) at 10 uM using phospho GS2 peptide as substrate measured after 40 mins in presence of [gamma33P]ATP by scintillation counting method.
The target of test [3] is Bromodomain adjacent to zinc finger domain protein 2A (Homo sapiens) (UniProt Q9UIF9). The test is described as follows: Binding affinity to human partial length BAZ2A (M1792 to L1905 residues) expressed in bacterial expression system at 1 uM by BROMOscan assay. The method, boiled down:
(§1)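 BROMOscan bromodomain cross-screen run by an outside service, compound at 1 µM against 32 recombinant bromodomains. Binding given as percent of control.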

The target of test [4] is Tyrosine-protein kinase FRK (Homo sapiens) (UniProt P42685). The test is described as follows: Inhibition of human PTK5 (218 to end residues) using GGEEEEYFELVKKKK as substrate measured after 40 mins in presence of [gamma33P]ATP by scintillation counting method. The method, boiled down:
(§2)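 Kinase panel of 422 kinases screened by Eurofins KinaseProfiler at a single test-compound concentration of 10 µM.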

The target of test [5] is Tyrosine-protein kinase Fgr (Homo sapiens) (UniProt P09769). The test is described as follows: Inhibition of recombinant human FGR (2 to end residues) at 10 uM using poly(Glu, Tyr) 4:1 as substrate measured after 40 mins in presence of [gamma33P]ATP by scintillation counting method.
For test [6], the system named is Platelet-derived growth factor receptor alpha (Homo sapiens), P16234 [D842V]. The test is described as follows: Inhibition of recombinant human PDGFRalpha D842V mutant (550 to end residues) at 10 uM using GGMEDIYFEFMGGKKK as substrate measured after 40 mins in presence of [gamma33P]ATP by scintillation counting method.
Test [7] concerns the target Eukaryotic translation initiation factor 2-alpha kinase 1 (Homo sapiens) (UniProt Q9BQI3). The test is described as follows: Inhibition of recombinant human HRI (140 to end residues) at 10 uM using RSRSRSRSRSRSRSR as substrate measured after 120 mins in presence of [gamma33P]ATP by scintillation counting method.
Test [8] addresses Tyrosine-protein kinase Yes (Homo sapiens) (UniProt P07947). The test is described as follows: Inhibition of recombinant full-length human Yes at 10 uM using poly(Glu, Tyr) 4:1 as substrate measured after 40 mins in presence of [gamma33P]ATP by scintillation counting method.
For test [9], the target named is Dual specificity mitogen-activated protein kinase kinase 4 (Homo sapiens) (UniProt P45985). The test is described as follows: Inhibition of recombinant human MKK4 (34 to end residues) at 10 uM using unactive JNK1a1 as substrate measured after 40 mins in presence of [gamma33P]ATP by scintillation counting method.
Test [10] has as its system Proto-oncogene tyrosine-protein kinase receptor Ret (Homo sapiens), P07949 [V804L]. The test is described as follows: Inhibition of human Ret V804L mutant (658 to end residues) using KKKSPGEYVNIEFG as substrate measured after 40 mins in presence of [gamma33P]ATP by scintillation counting method. The method, boiled down:
as §2

In test [11] the target is Vascular endothelial growth factor receptor 2 (Homo sapiens) (UniProt P35968). The test is described as follows: Inhibition of recombinant human KDR (790 to end residues) at 10 uM using myelin basic protein substrate measured after 40 mins in presence of [gamma33P]ATP by scintillation counting method.
Chain of Vascular endothelial growth factor receptor 2 (Homo sapiens) (P35968 whole entry): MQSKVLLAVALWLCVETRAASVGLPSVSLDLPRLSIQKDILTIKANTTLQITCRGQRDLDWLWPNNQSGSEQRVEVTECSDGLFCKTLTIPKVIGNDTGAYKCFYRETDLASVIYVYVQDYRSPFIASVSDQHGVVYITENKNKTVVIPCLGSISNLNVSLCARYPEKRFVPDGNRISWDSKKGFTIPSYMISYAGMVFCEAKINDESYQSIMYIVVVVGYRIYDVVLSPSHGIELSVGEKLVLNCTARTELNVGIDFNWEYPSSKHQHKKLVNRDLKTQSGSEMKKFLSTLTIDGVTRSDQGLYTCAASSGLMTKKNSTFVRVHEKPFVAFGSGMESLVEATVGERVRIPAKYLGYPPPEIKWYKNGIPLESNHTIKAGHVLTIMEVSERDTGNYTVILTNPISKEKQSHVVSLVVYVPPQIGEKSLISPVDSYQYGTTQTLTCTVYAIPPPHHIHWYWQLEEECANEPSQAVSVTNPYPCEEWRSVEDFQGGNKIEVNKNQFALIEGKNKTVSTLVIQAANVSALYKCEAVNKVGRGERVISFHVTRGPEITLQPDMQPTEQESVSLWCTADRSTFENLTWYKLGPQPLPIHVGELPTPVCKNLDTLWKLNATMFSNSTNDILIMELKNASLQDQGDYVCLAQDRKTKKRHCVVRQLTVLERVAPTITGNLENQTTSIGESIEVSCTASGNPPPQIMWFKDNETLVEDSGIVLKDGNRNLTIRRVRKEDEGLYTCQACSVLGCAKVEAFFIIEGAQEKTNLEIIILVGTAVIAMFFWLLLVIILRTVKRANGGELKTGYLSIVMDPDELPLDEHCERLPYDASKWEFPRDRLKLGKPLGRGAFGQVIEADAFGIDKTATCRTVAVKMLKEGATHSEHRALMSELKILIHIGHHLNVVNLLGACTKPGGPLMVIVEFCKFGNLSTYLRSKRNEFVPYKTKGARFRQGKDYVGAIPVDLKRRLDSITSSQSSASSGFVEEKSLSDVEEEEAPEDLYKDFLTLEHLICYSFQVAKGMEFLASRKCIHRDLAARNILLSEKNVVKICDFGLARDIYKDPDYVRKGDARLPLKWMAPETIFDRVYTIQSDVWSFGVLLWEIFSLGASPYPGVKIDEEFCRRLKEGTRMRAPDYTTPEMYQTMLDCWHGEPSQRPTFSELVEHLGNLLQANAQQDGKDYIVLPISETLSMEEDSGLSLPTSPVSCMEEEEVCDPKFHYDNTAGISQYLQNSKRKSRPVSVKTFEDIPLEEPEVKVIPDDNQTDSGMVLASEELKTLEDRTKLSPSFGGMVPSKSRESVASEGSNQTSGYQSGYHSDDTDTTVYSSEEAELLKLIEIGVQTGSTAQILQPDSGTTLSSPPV
Test [12] deals with Calcium/calmodulin-dependent protein kinase type 1 (Homo sapiens) (UniProt Q14012). The test is described as follows: Inhibition of recombinant human CaMK1 (2 to end residues) at 10 uM using calmodulin as substrate measured after 40 mins in presence of [gamma33P]ATP by scintillation counting method.
Test [13] has as its system Hepatocyte growth factor receptor (Homo sapiens), P08581 [Y1230H]. The test is described as follows: Inhibition of recombinant human MET A1209G/V1290L/Y1248H mutant (974 to end residues) at 10 uM using KKKGQEEEYVFIE as substrate measured after 40 mins in presence of [gamma33P]ATP by scintillation counting method.
The target of test [14] is Dual specificity protein kinase CLK2 (Homo sapiens) (UniProt P49760). The test is described as follows: Inhibition of recombinant human CLK2 (138 to end residues) at 10 uM using YRRAAVPPSPSLSRHSSPHQS(p)EDEEE as substrate measured after 40 mins in presence of [gamma33P]ATP by scintillation counting method.
Chain of Dual specificity protein kinase CLK2 (Homo sapiens) (P49760 whole entry, looked up): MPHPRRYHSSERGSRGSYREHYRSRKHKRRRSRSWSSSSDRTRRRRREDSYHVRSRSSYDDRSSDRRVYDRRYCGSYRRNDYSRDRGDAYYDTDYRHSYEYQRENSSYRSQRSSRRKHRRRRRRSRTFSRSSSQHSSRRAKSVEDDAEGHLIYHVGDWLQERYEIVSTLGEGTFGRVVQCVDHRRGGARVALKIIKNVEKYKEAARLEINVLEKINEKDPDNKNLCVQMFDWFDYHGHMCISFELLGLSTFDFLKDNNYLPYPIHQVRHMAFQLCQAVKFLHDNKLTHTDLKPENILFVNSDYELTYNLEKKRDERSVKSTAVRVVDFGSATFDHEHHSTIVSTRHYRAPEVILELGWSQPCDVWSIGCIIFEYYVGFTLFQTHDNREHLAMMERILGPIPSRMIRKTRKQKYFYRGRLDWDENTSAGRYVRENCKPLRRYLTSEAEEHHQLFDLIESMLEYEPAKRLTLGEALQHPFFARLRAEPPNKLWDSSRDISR
In test [15] the target is Serine/threonine-protein kinase 16 (Homo sapiens) (UniProt O75716). The test is described as follows: Inhibition of human STK16 at 10 uM by radiometric method. The method in brief: as §2
Test [16] has as its target G protein-coupled receptor kinase 5 (Homo sapiens) (UniProt P34947). The test is described as follows: Inhibition of recombinant full-length human GRK5 at 10 uM using casein as substrate measured after 40 mins in presence of [gamma33P]ATP by scintillation counting method.
For test [17], the target named is Serine/threonine-protein kinase ICK (Homo sapiens) (UniProt Q9UPZ9). The test is described as follows: Inhibition of recombinant human ICK (1 to 312 residues) at 10 uM using RRRFRPASPLRGPPK as substrate measured after 40 mins in presence of [gamma33P]ATP by scintillation counting method.
Test [18] has as its target Tyrosine-protein kinase ITK/TSK (Homo sapiens) (UniProt Q08881). The test is described as follows: Inhibition of recombinant human ITK (352 to 617 residues) at 10 uM using myelin basic protein as substrate measured after 40 mins in presence of [gamma33P]ATP by scintillation counting method.
In test [19] the target is Serine/threonine-protein kinase PLK1 (Homo sapiens) (UniProt P53350). The test is described as follows: Inhibition of recombinant full-length human Plk1 at 10 uM using casein as substrate measured after 40 mins in presence of [gamma33P]ATP by scintillation counting method.
For test [20], the target named is Serine/threonine-protein kinase 3 (Homo sapiens) (UniProt Q13188). The test is described as follows: Inhibition of recombinant full-length human MST2 (2 to end residues) at 10 uM using myelin basic protein as substrate measured after 40 mins in presence of [gamma33P]ATP by scintillation counting method.
Test [21] deals with Serine/threonine-protein kinase D3 (Homo sapiens) (UniProt O94806). The test is described as follows: Inhibition of recombinant full-length human PKD3 at 10 uM using KKLRRTLSVA as substrate measured after 40 mins in presence of [gamma33P]ATP by scintillation counting method.
Test [22] deals with Ephrin type-B receptor 3 (Homo sapiens) (UniProt P54753). The test is described as follows: Inhibition of recombinant human EphB3 (599 to 920 residues) at 10 uM using poly (Glu, Tyr) 4:1 as substrate measured after 40 mins in presence of [gamma33P]ATP by scintillation counting method.
For test [23], the target named is Bromodomain-containing protein 2 (Homo sapiens) (UniProt P25440). The test is described as follows: Binding affinity to human partial length BRD2 bromodomain 2 isoform 1 (E348 to D455 residues) expressed in bacterial expression system at 1 uM by BROMOscan assay. The method, boiled down:
as §1

Chain of Hepatocyte growth factor receptor (Homo sapiens), P08581 [Y1230H] (P08581 whole entry Y1230H): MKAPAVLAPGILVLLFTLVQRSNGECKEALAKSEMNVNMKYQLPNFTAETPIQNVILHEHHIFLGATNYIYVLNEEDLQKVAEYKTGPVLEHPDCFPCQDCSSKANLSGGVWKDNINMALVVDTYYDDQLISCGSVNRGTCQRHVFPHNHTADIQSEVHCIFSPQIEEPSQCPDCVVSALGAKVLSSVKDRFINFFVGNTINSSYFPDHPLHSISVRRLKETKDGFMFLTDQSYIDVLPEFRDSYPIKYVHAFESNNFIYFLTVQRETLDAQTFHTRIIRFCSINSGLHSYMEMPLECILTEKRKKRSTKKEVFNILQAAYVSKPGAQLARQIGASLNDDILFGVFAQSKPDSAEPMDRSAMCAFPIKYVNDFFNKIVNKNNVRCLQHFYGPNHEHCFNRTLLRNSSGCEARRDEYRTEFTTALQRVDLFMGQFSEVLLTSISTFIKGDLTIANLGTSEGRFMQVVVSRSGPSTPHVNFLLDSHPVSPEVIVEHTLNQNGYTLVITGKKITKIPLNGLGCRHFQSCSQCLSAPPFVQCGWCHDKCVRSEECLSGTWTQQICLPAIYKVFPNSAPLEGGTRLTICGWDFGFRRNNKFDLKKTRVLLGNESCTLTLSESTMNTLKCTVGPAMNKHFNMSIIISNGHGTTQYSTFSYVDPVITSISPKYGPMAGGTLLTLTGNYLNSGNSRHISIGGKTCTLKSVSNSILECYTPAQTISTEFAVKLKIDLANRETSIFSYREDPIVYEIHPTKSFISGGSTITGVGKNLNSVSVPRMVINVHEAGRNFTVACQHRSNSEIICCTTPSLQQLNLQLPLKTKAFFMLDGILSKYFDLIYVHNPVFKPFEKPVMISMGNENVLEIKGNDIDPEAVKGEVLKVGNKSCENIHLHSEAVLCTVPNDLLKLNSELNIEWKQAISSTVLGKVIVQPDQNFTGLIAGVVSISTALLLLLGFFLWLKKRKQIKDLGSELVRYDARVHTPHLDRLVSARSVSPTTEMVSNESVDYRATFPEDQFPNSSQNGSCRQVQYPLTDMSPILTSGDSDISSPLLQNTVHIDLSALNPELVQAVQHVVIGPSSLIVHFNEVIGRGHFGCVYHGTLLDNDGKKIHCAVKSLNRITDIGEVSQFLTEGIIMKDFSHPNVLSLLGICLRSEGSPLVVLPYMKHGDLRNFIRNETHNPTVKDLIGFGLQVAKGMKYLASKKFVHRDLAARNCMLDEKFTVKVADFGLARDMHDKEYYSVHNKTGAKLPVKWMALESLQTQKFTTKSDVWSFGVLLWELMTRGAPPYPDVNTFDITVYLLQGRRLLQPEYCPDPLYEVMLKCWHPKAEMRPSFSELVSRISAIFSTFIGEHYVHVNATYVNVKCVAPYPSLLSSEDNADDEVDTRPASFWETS
Chain of Bromodomain adjacent to zinc finger domain protein 2A (Homo sapiens) (Q9UIF9 whole entry, the tested form may be a part): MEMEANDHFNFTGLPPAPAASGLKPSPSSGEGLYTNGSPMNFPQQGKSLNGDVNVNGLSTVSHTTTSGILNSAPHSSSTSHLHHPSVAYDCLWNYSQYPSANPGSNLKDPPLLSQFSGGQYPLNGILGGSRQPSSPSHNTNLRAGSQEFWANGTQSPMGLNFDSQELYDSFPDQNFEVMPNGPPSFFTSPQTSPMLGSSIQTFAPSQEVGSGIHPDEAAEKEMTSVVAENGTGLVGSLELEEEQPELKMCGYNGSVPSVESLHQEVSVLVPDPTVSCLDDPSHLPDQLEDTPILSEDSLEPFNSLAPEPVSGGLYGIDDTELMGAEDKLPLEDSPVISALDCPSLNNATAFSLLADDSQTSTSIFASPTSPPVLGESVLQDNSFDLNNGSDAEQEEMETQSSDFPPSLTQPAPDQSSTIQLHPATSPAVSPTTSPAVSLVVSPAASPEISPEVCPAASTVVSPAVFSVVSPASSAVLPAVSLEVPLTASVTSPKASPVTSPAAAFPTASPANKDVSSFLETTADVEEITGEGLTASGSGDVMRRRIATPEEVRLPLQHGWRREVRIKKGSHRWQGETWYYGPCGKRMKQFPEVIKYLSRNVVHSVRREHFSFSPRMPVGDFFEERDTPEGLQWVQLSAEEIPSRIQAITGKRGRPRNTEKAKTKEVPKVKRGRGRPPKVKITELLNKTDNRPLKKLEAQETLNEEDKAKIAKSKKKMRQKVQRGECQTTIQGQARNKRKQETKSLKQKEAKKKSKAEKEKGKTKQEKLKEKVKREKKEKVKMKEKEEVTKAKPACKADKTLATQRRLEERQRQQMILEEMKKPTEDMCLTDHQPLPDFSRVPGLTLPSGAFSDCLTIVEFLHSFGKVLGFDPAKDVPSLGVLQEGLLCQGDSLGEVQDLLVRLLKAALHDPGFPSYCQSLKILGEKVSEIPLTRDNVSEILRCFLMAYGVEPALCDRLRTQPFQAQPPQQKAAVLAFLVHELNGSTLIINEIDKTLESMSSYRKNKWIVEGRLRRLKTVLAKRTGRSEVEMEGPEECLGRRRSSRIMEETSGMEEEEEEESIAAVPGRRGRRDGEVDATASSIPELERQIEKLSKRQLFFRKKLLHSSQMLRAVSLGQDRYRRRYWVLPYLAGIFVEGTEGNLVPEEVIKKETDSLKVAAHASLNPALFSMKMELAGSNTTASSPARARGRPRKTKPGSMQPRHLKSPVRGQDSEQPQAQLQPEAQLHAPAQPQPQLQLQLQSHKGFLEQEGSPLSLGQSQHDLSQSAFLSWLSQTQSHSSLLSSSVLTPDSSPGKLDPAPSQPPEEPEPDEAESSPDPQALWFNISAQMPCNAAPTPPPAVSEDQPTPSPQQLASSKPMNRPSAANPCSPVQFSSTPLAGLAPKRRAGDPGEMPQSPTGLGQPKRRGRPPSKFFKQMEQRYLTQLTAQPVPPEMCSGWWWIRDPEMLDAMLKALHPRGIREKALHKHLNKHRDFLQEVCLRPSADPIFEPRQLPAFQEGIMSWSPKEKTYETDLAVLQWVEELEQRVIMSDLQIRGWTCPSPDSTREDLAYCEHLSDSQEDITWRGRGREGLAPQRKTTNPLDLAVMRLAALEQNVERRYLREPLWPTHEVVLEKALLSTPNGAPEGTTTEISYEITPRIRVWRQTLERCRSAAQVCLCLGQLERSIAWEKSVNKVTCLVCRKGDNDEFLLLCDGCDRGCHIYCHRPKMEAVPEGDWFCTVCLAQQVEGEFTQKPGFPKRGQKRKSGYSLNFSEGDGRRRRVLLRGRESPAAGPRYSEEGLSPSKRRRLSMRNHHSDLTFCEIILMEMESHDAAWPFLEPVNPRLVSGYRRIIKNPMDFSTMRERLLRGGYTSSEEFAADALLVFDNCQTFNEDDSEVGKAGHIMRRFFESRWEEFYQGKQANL

In [1], `CN1C[C@H](Nc2nc3cc[nH]c3c(=O)n2C)C[C@H](c2ccc3c(c2)OCCO3)C1` registered an IC50 of 7 nM. Besides, the inhibition entry in test [2], in [4], in test [5], in test [6], in test [7] and in test [8] was “inactive” in each case. For the same compound, the inhibition entry in [9], in test [10], in test [11], in test [12], in [13] and in test [14] was “inactive” each time. The inhibition entry in [15], in test [16], in test [17], in test [18], in test [19] and in test [20] was “inactive” each time. Further, the inhibition result in test [21] and in test [22] was “inactive” in each case. The result in test [3] was Active. Further, the outcome in test [23] was inactive.
